These results are taken from ChEMBL document CHEMBL1147555, “2,3-diarylpyran-4-ones: a new series of selective cyclooxygenase-2 inhibitors” (Bioorg Med Chem Lett, 2004).

Data set [1] concerns the target T1, Prostaglandin G/H synthase 1 (Mus musculus) (UniProt P22437).
T1 sequence (whole entry): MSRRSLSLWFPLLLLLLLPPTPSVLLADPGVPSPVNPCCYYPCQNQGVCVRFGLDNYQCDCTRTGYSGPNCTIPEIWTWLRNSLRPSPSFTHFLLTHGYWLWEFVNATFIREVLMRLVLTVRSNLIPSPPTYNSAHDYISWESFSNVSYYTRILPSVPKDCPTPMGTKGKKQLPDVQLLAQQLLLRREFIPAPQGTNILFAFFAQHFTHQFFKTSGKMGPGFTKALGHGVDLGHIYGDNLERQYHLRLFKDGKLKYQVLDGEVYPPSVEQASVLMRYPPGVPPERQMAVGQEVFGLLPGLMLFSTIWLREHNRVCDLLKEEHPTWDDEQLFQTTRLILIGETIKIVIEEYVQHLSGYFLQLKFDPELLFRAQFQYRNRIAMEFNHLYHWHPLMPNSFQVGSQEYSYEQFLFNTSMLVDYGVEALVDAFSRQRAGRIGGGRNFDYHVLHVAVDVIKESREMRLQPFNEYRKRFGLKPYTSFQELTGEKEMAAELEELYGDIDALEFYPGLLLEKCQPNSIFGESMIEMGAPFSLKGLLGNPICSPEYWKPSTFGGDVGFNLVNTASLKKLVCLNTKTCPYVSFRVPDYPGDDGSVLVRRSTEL
The experiment in a line: In vitro percentage inhibitory activity against prostaglandin G/H synthase 1 from freshly harvested mouse peritoneal macrophages at 10 ug/mL.

In data set [2] the target is T2, Prostaglandin G/H synthase 2 (Mus musculus, UniProt Q05769).
T2 sequence (Q05769 whole entry): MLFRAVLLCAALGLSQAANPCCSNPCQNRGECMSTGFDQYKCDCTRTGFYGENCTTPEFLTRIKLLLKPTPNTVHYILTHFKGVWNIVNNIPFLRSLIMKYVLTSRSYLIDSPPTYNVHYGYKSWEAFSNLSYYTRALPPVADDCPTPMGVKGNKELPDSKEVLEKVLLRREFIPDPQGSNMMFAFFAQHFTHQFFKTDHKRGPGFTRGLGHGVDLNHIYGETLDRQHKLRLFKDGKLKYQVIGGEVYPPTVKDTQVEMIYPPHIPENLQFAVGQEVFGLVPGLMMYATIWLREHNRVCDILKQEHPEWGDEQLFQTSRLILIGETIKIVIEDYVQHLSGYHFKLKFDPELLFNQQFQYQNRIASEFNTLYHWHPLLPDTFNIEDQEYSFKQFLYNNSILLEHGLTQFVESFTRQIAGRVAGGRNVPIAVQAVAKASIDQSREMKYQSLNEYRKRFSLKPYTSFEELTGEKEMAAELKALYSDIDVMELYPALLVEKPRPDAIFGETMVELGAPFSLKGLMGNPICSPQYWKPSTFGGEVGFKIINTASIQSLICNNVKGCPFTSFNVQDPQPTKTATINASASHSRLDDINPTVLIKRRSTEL
The experiment in a line: Inhibitory activity against Prostaglandin G/H synthase 2 from freshly harvested mouse peritoneal macrophages.

The test system of data set [3] is Rattus norvegicus. The experiment in a line: Inhibitory effect of compound on carrageenan-induced rat paw edema administered p.o. at 10 mg/kg. The format is functional. To be noted: route oral. The method, boiled down:
(§1)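 Compound given orally; paw swelling measured and expressed as percent inhibition, five animals per group.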
On the technique in general: In the carrageenan paw model, swelling and tenderness develop within hours.

The test system of data set [4] is Rattus norvegicus. The experiment in a line: Inhibitory effect of compound on carrageenan-induced rat paw edema administered p.o. at 3 mg/kg. The format is functional. As to conditions: route oral. Put shortly:
as §1

Data set [5] has as its target T2, Prostaglandin G/H synthase 2. Nature of the data set: In vitro inhibitory activity against Prostaglandin G/H synthase 2 from freshly harvested mouse peritoneal macrophages; Not active.
Data set [6] can be described thus: Plasma half-life in rat. The format is ADME, organism-based.
Data set [7] can be described thus: Maximum plasma concentration in rat. The format is ADME, organism-based.
Data set [8] can be described thus: Time of maximum plasma concentration in rat. The format is ADME, organism-based.
The target in data set [9] is T3, Prostaglandin G/H synthase 2 (Mus musculus) (UniProt Q05769).
T3 sequence (whole entry): T2 sequence (Q05769 whole entry)
Nature of the data set: In vitro percentage inhibition of Prostaglandin G/H synthase 2 from freshly harvested mouse peritoneal macrophages at 10 ug/ml.

pIC50: −log10 of the molar value.

`CS(=O)(=O)c1ccc(-c2occ(Cl)c(=O)c2-c2ccccc2F)cc1` displayed an inhibition in data set [1] of 19%. Further, in [2], the pIC50 was 5.20.
`CS(=O)(=O)c1ccc(-c2occ(Cl)c(=O)c2-c2ccc(F)cc2)cc1` showed an inhibition in data set [1] of less than 5%. In addition, in the data set with Rattus norvegicus [3], testing at 10 mg/kg gave an inhibition in vivo of 33%. The inhibition in vivo at 3 mg/kg in the data set with Rattus norvegicus [4] was 20%.
Compound `CS(=O)(=O)c1ccc(-c2oc3ccccc3c(=O)c2-c2cccnc2)cc1` gave an inhibition in vivo at 10 mg/kg in the data set on Rattus norvegicus [3] of 25%.
In turn, `CS(=O)(=O)c1ccc(-c2occ(Cl)c(=S)c2-c2ccc(F)cc2)cc1` returned an inhibition in data set [1] of less than 5%. In data set [2], this compound showed a pIC50 of 6.08.
The compound `CCc1ccc(-c2c(-c3ccc(S(C)(=O)=O)cc3)occ(Cl)c2=O)cc1` gave an inhibition in data set [1] of 14%. In data set [2], this compound had a pIC50 of 6.14. This compound had an inhibition in vivo at 10 mg/kg in the data set on Rattus norvegicus [3] of 4%.
Regarding `CS(=O)(=O)c1ccc(-c2occ(Cl)c(=O)c2-c2cc(F)cc(F)c2)cc1`, the inhibition in data set [1] is less than 5%. Also, the pIC50 in [2] was 5.63.
In data set [1], `CS(=O)(=O)c1ccc(-c2occ(Cl)c(=O)c2-c2ccc(OCc3ccccc3)cc2)cc1` showed an inhibition of less than 5%. Further, the IC50 entry in [5] was “Not Active”.
`Cc1ccc(-c2c(-c3ccc(S(C)(=O)=O)cc3)occ(Cl)c2=O)cc1` showed an inhibition in [1] of less than 5%. The pIC50 in data set [2] was 5.75.
Take `CS(=O)(=O)c1ccc(-c2occ(Cl)c(=O)c2-c2ccc(F)cc2F)cc1`: the inhibition in [1] is 6%. In data set [2], this compound gave a pIC50 of 5.86. In the data set on Rattus norvegicus [4], this compound yielded an inhibition in vivo at 3 mg/kg of 20%.
`CS(=O)(=O)c1ccc(-c2occ(Cl)c(=O)c2-c2ccc(O)cc2)cc1` displayed an inhibition in data set [1] of 17%. In addition, the IC50 result in [5] was “Not Active”.
Regarding `CS(=O)(=O)c1ccc(-c2occ(Cl)c(=O)c2-c2ccc(-c3ccccc3)cc2)cc1`, the inhibition in data set [1] is 68%. This compound also showed a pIC50 in data set [2] of 7.04. Also, the inhibition in vivo at 10 mg/kg with Rattus norvegicus [3] is 21%.
For the compound `CS(=O)(=O)c1ccc(-c2occc(=O)c2-c2ccc(F)cc2)cc1`, in data set [1], the inhibition was less than 5%. The compound also gave a pIC50 in data set [2] of 5.65.
On the same counts, the results for `CS(=O)(=O)c1ccc(-c2occ(Cl)c(=O)c2-c2ccccc2)cc1` are less than 5% and 5.97.
For `COc1ccc(-c2c(-c3ccc(S(C)(=O)=O)cc3)occ(Cl)c2=O)cc1` the same measures were less than 5% and 5.16.
With `CS(=O)(=O)c1ccc(-c2occ(Cl)c(=O)c2-c2cccc(-c3ccccc3)c2)cc1`, the inhibition in data set [1] was less than 5%. Moreover, the IC50 entry in [5] is on record as “Not Active”.
In [6], `CS(=O)(=O)c1ccc(-c2occ(Cl)c(=O)c2-c2ccc(F)c(F)c2)cc1` showed a half-life of 3.7 h. This compound registered a Cmax in data set [7] of 5100 ng/mL. Also, the Tmax in data set [8] was found to be 4 h. The inhibition in [1] was found to be 20%. Further, in data set [2], the pIC50 is 5.91. In addition, the inhibition in vivo at 10 mg/kg with Rattus norvegicus [3] was 37%. The same compound yielded an inhibition in vivo at 3 mg/kg in the data set on Rattus norvegicus [4] of 10%.
`CS(=O)(=O)c1ccc(-c2occ(Cl)c(=O)c2-c2cccc(F)c2)cc1` returned an inhibition in [1] of less than 5%. The pIC50 in [2] is 5.85.
On the same counts, the results for `CS(=O)(=O)c1ccc(-c2occ(Cl)c(=O)c2-c2cccnc2)cc1` are less than 5% and 5.15.
In the data set on Rattus norvegicus [3], `Cc1ccc(-c2cc(C(F)(F)F)nn2-c2ccc(S(N)(=O)=O)cc2)cc1` [CELECOXIB] had an inhibition in vivo at 10 mg/kg of 42%. In the data set with Rattus norvegicus [4], the inhibition in vivo at 3 mg/kg was found to be 29%.
In data set [1], `CS(=O)(=O)c1ccc(-c2occ(Cl)c(=O)c2-c2ccsc2)cc1` returned an inhibition of less than 5%. The compound further showed a pIC50 in [2] of 6.13. Further, testing at 10 mg/kg with Rattus norvegicus [3] gave an inhibition in vivo of 13%.
For `COc1ccc2c(c1)c(CC(=O)O)c(C)n2C(=O)c1ccc(Cl)cc1` [INDOMETHACIN], the inhibition in vivo at 10 mg/kg with Rattus norvegicus [3] came out at 42%.
`CS(=O)(=O)c1ccc(-c2occ(Cl)c(=O)c2-c2ccc(-c3ccccc3)c(F)c2)cc1` had an inhibition in data set [1] of 70%. For the same compound, the pIC50 in data set [2] was 7.06.
Take `CS(=O)(=O)c1ccc(-c2occ(Cl)c(=O)c2-c2cccc(Cl)c2)cc1`: the inhibition in data set [1] is less than 5%. The compound also had a pIC50 in [2] of 5.85.
For the compound `CS(=O)(=O)c1ccc(-c2occ(Cl)c(=O)c2-c2cccs2)cc1`, the inhibition in data set [9] is 9%; in data set [1] it was less than 5%.
For `CS(=O)(=O)c1ccc(-c2occ(Cl)c(=O)c2-c2ccc(Cl)cc2)cc1`, the inhibition in data set [1] is less than 5%.

In general, inhibition refers to the change of the read-out against control, counted positive when it falls. One may read the pIC50 as the negative decadic logarithm of the IC50, by convention in mol/L. As usually defined, the inhibition in vivo is how much of the control response was suppressed. By half-life is commonly meant the time needed for the level to fall by half in the phase considered. As usually defined, the Cmax is the maximum level reached in the sampled fluid or tissue. In general, Tmax refers to the time from dosing to the highest level.
